This is a sample that favours compounds with a hit; in the whole collection about 4.1% have one here.
KCNK9 inh: KCNK9 potassium channel inhibitors, primary screen, HEK293 cells, thallium flux. Potassium channel subfamily K member 9 (Homo sapiens), Q9NPC2. FluxOR thallium flux fluorescence; hits give low values. B-score at 10 µM. 310,000 compounds, 1.2% hits. AID 488922, 2010;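 active means ratio B-score over 3 SD below the library mean, with starting fluorescence within 5 SD of its mean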;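 further: negative B-score means less thallium flux so channel inhibition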
hERG rescue: hERG rescue from dofetilide block, primary screen, cell-based, CHO-hERG, FluxOR thallium flux, dofetilide IC70 | Voltage-gated inwardly rectifying potassium channel KCNH2 (Homo sapiens), Q12809 | dofetilide IC70 present | activation (rescue from dofetilide block), less the hit threshold, % at 10 µM | 310,000 compounds, 0.51% hits | AID 1511, 2009;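 active means activation above the mean of controls blocked by dofetilide plus 5 SD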;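 further: thallium influx through hERG after potassium depolarization seen as dye fluorescence rise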
KCNQ1 block: inhibitors of human KCNQ1 channel, primary screen, cell-based, thallium flux, high-throughput | Potassium voltage-gated channel subfamily KQT member 1 (Homo sapiens), P51787 | CHO-K1 KCNQ1, FluxOR thallium flux fluorescence; hits give high values | B-score at 10 µM | 310,000 compounds, 1.3% hits;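 active means compounds whose thallium flux B-score, printed positive for inhibition, exceeds three library SD while starting fluorescence stays within three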;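 further: channel opened by potassium depolarization with thallium stimulus after 20 min compound exposure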
KCNK3 block: human KCNK3 channel inhibitors, primary screen, CHO cells, FluxOR thallium flux, B-score; 340,000 compounds, 0.84% hits; B-score at 10 µM; FluxOR fluorescence; hits give low values;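 active means B-score under library mean minus 4 SD, starting fluorescence ratio at most library mean plus 5 SD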;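 further: more negative B-score means stronger inhibition of thallium flux through KCNK3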
Cl transport mod: KCC2 cotransporter modulators, thallium flux, primary screen, cell-based, HEK293 KCC2, FluoZin-2 fluorescence, MLSMR; B-score of Tl+ flux slope (higher = more flux/activation; lower = inhibition) at 10 µM; KCC2 cells, thallium flux FluoZin-2 fluorescence; Solute carrier family 12 member 5 (Homo sapiens), Q9H2X9; 190,000 compounds, 2.2% hits; AID 1456, 2008;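 active means thallium flux slope and its plate-corrected score both differing from the plate sample mean at a set confidence after two filtering rounds, in either direction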;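 further: slope of fluorescence scaled to starting intensity during 10 to 20 s after thallium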
KCNQ1 act: potentiators or activators of KCNQ1 channel, primary screen, cell-based, thallium flux, high-throughput; 310,000 compounds, 0.35% hits; Potassium voltage-gated channel subfamily KQT member 1 (Homo sapiens), P51787; CHO-K1 KCNQ1, thallium flux FluxOR fluorescence; hits give high values; AID 2648, 2010; B-score at 10 µM;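 active means fluorescence ratio B-score, a plate-corrected score, at least three library SD, with initial intensity B-score within 5 SD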
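System: CHO-K1 cells stably expressing KCNQ1 / Medium: assay buffer for compound exposure, DMSO matched across wells / Reagent: thallium- and potassium-containing depolarizing buffer / Compound: one concentration, matched DMSO / Incubation: 20 min compound pretreatment at room temperature / Measured by: kinetic FluxOR fluorescence, 10 s baseline plus 110 s post-stimulus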
KCNQ1 inh valid: KCNQ1 potassium channel inhibitors, confirmation, cell-based, Tl flux, duplicate; shares compounds with KCNQ1 block; KCNQ1 cell line, FluxOR thallium flux fluorescence; inhibition, % at 10 µM; 1,600 compounds, 93% hits; AID 588353, 2011;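 active means primary screen active, with duplicate mean exceeding buffer control mean plus 3 SD of buffer wells, cut at about 28% in these data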;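 further: 0% = buffer control ratio and 100% = XE991 inhibitor control ratio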
CHO KCNQ1 ctr: thallium flux effects in parental CHO cells, counter-screen for KCNQ1 inhibitor project, cell-based, Tl flux; shares compounds with KCNQ1 block; parental CHO-K1, FluxOR thallium flux fluorescence ratio; hits give low values; zero means no signal rise above baseline; fluorescence ratio (Tl flux) at 10 µM; 1,600 compounds, 21% hits; AID 588366, 2011;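 active means mean of duplicate thallium-flux fluorescence ratios in parental host cells more than 5 SD below the buffer control mean, cut at about 0.38 in these data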;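 further: ratio is peak minus minimum fluorescence divided by baseline fluorescence; actives read low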
KCNQ1 APC inh: KCNQ1 channel inhibitors, confirmation, orthogonal assay, cell-based, automated electrophysiology; AID 624120, 2012; shares compounds with KCNQ1 block; 490 compounds, 20% hits; KCNQ1-CHO cells, automated patch clamp current; calls only at 10 µM;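 active means KCNQ1 current drop exceeding 3 SD of negative control wells, seen in both duplicate runs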;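 further: steady state current during a 2 s step from -80 to +40 mV; negative values mean current inhibition and positive values mean potentiation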
KCNQ2 spec: KCNQ2 channel inhibition, selectivity assay for KCNQ1 inhibitor project, cell-based. shares compounds with KCNQ1 block. KCNQ2 cells, FluxOR thallium flux fluorescence. inhibition, % at 10 µM. 1,600 compounds, 71% hits. AID 651746, 2012;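 active means mean percent inhibition of the KCNQ2 thallium signal more than 5 SD above the buffer-only control wells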;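 further: KCNQ2 expressed in CHO cells; 0% = buffer control wells and 100% = XE-991 inhibitor control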
KCNQ1 KCNE1 spec: KCNQ1/KCNE1 channel inhibition, selectivity assay for KCNQ1 inhibitor project, CHO-K1 cells, thallium flux, FluxOR | shares compounds with KCNQ1 block | FluxOR thallium flux fluorescence | inhibition, % at 10 µM | 1,600 compounds, 77% hits;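 active means mean percent inhibition of duplicate wells above the buffer-only control mean plus 3 SD of those controls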;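 further: 0% = buffer only wells and 100% = XE-991 inhibitor control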
Target sequence (P51787 whole entry, looked up): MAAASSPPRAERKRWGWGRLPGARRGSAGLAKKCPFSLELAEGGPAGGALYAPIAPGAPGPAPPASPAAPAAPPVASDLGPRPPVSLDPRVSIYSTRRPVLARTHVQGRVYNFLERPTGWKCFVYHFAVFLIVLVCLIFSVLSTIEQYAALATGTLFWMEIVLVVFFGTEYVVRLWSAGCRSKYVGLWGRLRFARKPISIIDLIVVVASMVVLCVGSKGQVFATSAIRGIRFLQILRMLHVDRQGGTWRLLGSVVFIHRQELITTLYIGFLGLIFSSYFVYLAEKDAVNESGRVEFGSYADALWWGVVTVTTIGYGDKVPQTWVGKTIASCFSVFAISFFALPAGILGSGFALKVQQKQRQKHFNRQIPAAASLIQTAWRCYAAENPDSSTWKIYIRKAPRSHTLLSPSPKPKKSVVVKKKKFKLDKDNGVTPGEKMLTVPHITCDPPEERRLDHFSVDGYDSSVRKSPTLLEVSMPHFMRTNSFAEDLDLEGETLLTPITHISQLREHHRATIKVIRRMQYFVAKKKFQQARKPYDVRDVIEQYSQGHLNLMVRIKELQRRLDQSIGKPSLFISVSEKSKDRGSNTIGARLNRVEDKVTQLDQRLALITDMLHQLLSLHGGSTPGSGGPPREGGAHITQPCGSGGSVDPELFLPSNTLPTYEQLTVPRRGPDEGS
* = called active by the depositor; i = inactive; / = no result shown; + = active, no number.

SMILES | KCNK9 inh | hERG rescue | KCNQ1 block | KCNK3 block | Cl transport mod | KCNQ1 act | KCNQ1 inh valid | CHO KCNQ1 ctr | KCNQ2 spec | KCNQ1 KCNE1 spec | others
CCCCOc1[nH]c2nc(-c3ccco3)n(Cc3ccco3)c(=N)c2c1C#N | -7.2* | -17 | 14* | i | -0.2 | i | 76* | 0.5 | 78%* | 81%*
CCC(C)NC(=O)c1cc(C)no1 (stereo not drawn) | i | -7 | i | i | -0.22 | i | / | / | / | /
COC(C[C@@H](O)C[C@@H](O)[C@@H](C)OCc1ccccc1)OC | i | -4 | i | i | / | i | / | / | / | /
C(=N\Nc1nc(N2CCCCCC2)nc(N2CCCCCC2)n1)/c1ccccc1 | i | -2 | i | i | 0.46 | i | / | / | / | /
CN(C1CCCCC1)S(=O)(=O)c1ccc(NC(=O)c2ccc(Br)o2)cc1 | -8* | -9 | 7* | i | -0.68 | i | 132* | 0.42 | 115%* | 193%* | KCNQ1 APC inh=i
Cc1cccc(C)c1OCC(O)CN(Cc1ccccc1O)C1CCCCC1 (stereo not drawn) | i | -17 | 7* | i | 0.028 | i | 94* | 0.42 | 114%* | 55%* | KCNQ1 APC inh=+
O=[N+]([O-])c1ccc(Sc2cccc3cccnc23)cc1 | i | -7 | i | i | -0.29 | i | / | / | / | /
Cc1cccc(OCC(=O)N(Cc2nnc(-c3ccccc3Cl)o2)C2CC2)c1 | / | / | / | i | / | / | / | / | / | /
O=[N+]([O-])c1cccc(-c2ccc(/C=N/NC(=S)Nc3ccccc3)o2)c1 | i | -8 | i | i | 0.5 | i | / | / | / | /
O=c1cc(CSc2nnc(Nc3ccccc3F)s2)nc2sccn12 | i | -12 | i | i | -0.088 | i | / | / | / | /
Cc1ccccc1NC(NC(=O)c1cccs1)C(Cl)(Cl)Cl (stereo not drawn) | i | -10 | 13* | i | 1.9 | i | 120* | 0.43 | i | 114%* | KCNQ1 APC inh=i
S=C(NCCc1ccccc1)N1CCN(C23CC4CC(CC(C4)C2)C3)CC1 | i | -12 | i | i | -0.13 | i | / | / | / | /
COC(=O)C(Cc1ccccc1)NC(=O)CNS(=O)(=O)c1ccc(Br)cc1 (stereo not drawn) | i | -6 | i | i | -0.71 | i | / | / | / | /
COc1ccc(CC2(CO)CCN(CC3=Cc4cc(Cl)ccc4OC3)CC2)cc1 | i | -25 | 9* | i | -0.19 | i | 113* | 0.5 | 102%* | i | KCNQ1 APC inh=i
Cc1ccc(OCCCCn2cnc3ccccc32)c(C)c1 | i | -11 | 9* | i | / | i | 116* | 0.51 | 74%* | 82%* | KCNQ1 APC inh=i
FC(F)(F)c1ccc(NC(=S)NC2CCCCC2)cc1 | i | -10 | 7* | i | 0.002 | i | 65* | 0.52 | 59%* | 37%*

Screens from PubChem.
